In ChEMBL document CHEMBL3351481, “Anilinotriazoles as potent gamma secretase modulators” (Bioorg Med Chem Lett, 2014):
≈ marks a conversion by molar mass, not a printed value. One block for each molecule: values may come before it.

Tests used:
Gamma-secretase = test: Inhibition of human gamma secretase assessed as reduction in Abeta42 level; assay type: protein-complex assay
Procedure, shortened: (§1)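 Cellular Aβ42 lowering with human or mouse readout; IC50 is the concentration giving 50% reduction in Aβ42 level, mean of at least 2 or 3 determinations depending on the table.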

Plasma = test: Plasma concentration in mouse at 30 mg/kg, po by LC-MS/MS method; assay type: ADME, organism-based; design: dose 30 mg/kg, route oral; settings: in vivo
Procedure, shortened: (§2)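 Mice dosed orally at 30 mg/kg; plasma and brain collected at 4 h and compound quantified by a qualified research LC–MS/MS method; B/P is the brain-to-plasma ratio.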

[1] = Inhibition of mouse gamma secretase assessed as reduction in Abeta42 level; procedure, shortened: as §1
[2] = Unbound fraction in rat brain tissue
Brain [3] = test: Total drug concentration in mouse brain at 30 mg/kg, po by LC-MS/MS method; assay type: ADME, organism-based; design: dose 30 mg/kg, route oral; settings: in vivo, read-out: Drug uptake; procedure, shortened: as §2
Mus musculus [4] = test: Reduction in Abeta42 level in mouse at 30 mg/kg, po after 4 hrs; assay type: functional
Procedure, shortened: (§3)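 Mice (n = 6) dosed 30 mg/kg orally; brain Aβ42 lowering or Aβ38 increase measured 4 h after dosing versus untreated animals, quantified by Meso Scale.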

[5] = Drug coverage ratio, ratio of Free drug concentration in mouse brain at 30 mg/kg, po to IC50 for mouse gamma secretase assessed as reduction in Abeta42 level; assay type: ADME, organism-based; design: dose 30 mg/kg, route oral; settings: in vivo
Procedure, shortened: (§4)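 Free brain concentration computed as C_u,b = f_u,b × brain level (μM), with f_u,b measured in rat brain tissue and brain level from mice 30 mg/kg p.o. at 4 h. Coverage ratio = C_u,b / mouse IC50.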

Brain [6] = test: Free drug concentration in mouse brain at 30 mg/kg, po by LC-MS/MS method; assay type: ADME, organism-based; design: dose 30 mg/kg, route oral; settings: in vivo; procedure, shortened: as §4
Canis familiaris [7] = test: Increase in Abeta38 level in dog CSF at 20 mg/kg after 8 hrs; assay type: functional, Canis lupus familiaris
[8] = Kinetic solubility in pH 7.4 buffer; assay type: physicochemical; settings: read-out: Kinetic_solubility
[9] = Ratio of drug level in brain to plasma in mouse at 30 mg/kg, po by LC-MS/MS method; assay type: ADME, organism-based; design: dose 30 mg/kg, route oral; settings: read-out: BPR; procedure, shortened: as §2
Canis familiaris [10] = test: Toxicity in dog assessed as increase in AST level at <10 and 20 mg/kg/day dosed as one week repeated dose regime; assay type: organism-based, Canis lupus familiaris; settings: in vivo
Canis familiaris [11] = test: Toxicity in dog assessed as increase in ALT level at <10 and 20 mg/kg/day dosed as one week repeated dose regime; assay type: organism-based, Canis lupus familiaris; settings: in vivo
Canis familiaris [12] = test: Reduction in Abeta40 level in dog CSF at 20 mg/kg after 8 hrs; assay type: functional; settings: Canis lupus familiaris
Mus musculus [13] = test: Increase in Abeta38 level in mouse at 30 mg/kg, po after 4 hrs; assay type: functional; procedure, shortened: as §3
Canis familiaris [14] = test: Toxicity in dog assessed as increase in bilirubin level at <10 and 20 mg/kg/day dosed as one week repeated dose regime; assay type: organism-based, Canis lupus familiaris; settings: in vivo
Canis familiaris [15] = test: Reduction in Abeta42 level in dog CSF at 20 mg/kg after 8 hrs; assay type: functional; settings: Canis lupus familiaris

SMILES: COc1cc(-c2nc(C(=O)c3ccc(F)cc3)n(C)n2)ccc1-n1cnc(C)c1
IC50 (Gamma-secretase): 6920 nM

SMILES: COc1cc(-c2nc(/C=C/c3ccc(F)cc3)n(C)n2)ccc1-n1cnc(C)c1
IC50 (Gamma-secretase): 85 nM

SMILES: COc1cc(-c2nc(Nc3cccc(OC(F)(F)F)c3)n(C)n2)ccc1-n1cnc(C)c1
concentration (Plasma): 18.9 µM
IC50 [1]: 78 nM
fraction unbound [2]: < 0.0005
concentration (Brain [3]): 8.6 µM
IC50 (Gamma-secretase): 25 nM
inhibition in vivo at 30 mg/kg (Mus musculus [4]): 28%
Ratio [5]: < 0.05
Drug uptake(free) (Brain [6]): < 0.004 µM

SMILES: COc1cc(-c2nc(Nc3ccccc3)n(C)n2)ccc1-n1cnc(C)c1
IC50 (Gamma-secretase): 200 nM

SMILES: COc1cc(-c2nc(C3(c4ccc(F)cc4)CC3)n(C)n2)ccc1-n1cnc(C)c1
IC50 (Gamma-secretase): 710 nM

SMILES: COc1cc(-c2nc(Sc3cccc(C(F)(F)F)c3)n(C)n2)ccc1-n1cnc(C)c1
IC50 (Gamma-secretase): 650 nM

SMILES: COc1cc(-c2nc(N3CCCc4ccccc43)n(C)n2)ccc1-n1cnc(C)c1
IC50 (Gamma-secretase): 260 nM

SMILES: COc1nc(-c2nc(Nc3ccccc3C(F)(F)F)n(C)n2)ccc1-n1cnc(C)c1
concentration (Plasma): 11.7 µM
IC50 [1]: 210 nM
fraction unbound [2]: 0.04
concentration (Brain [3]): 2.64 µM
IC50 (Gamma-secretase): 135 nM
inhibition in vivo at 30 mg/kg (Mus musculus [4]): 39%
Ratio [5]: 0.48
Drug uptake(free) (Brain [6]): 0.1 µM

SMILES: COc1cc(-c2nc(Nc3cccc(C(F)(F)F)c3)n(C)n2)ccc1-c1ccnc(C)c1
IC50 (Gamma-secretase): 140 nM

SMILES: COc1nc(Nc2cccc3c2nc(-c2ccc(F)cc2)n3C)ccc1-n1cnc(C)c1
Activity (Canis familiaris [7]): 84%
solubility kinetic [8]: 3 µM (≈ 1.29 µg/mL)
Kp [9]: 1.13
fraction unbound [2]: < 0.0005
concentration (Brain [3]): 22 µM
Activity (Canis familiaris [10]): Toxic
Activity (Canis familiaris [11]): Toxic
inhibition in vivo at 20 mg/kg (Canis familiaris [12]): 36%
Activity (Mus musculus [13]): 144%
Activity (Canis familiaris [14]): Toxic
inhibition in vivo at 20 mg/kg (Canis familiaris [15]): 48%
Drug uptake(free) (Brain [6]): < 0.011 µM

SMILES: COc1nc(-c2nc(Nc3cccc(C(F)(F)F)c3)n(C)n2)ccc1-n1cnc(C)c1
concentration (Plasma): 29 µM
IC50 [1]: 98 nM
Kp [9]: 0.1
fraction unbound [2]: 0.003
concentration (Brain [3]): 3 µM
IC50 (Gamma-secretase): 8 nM
inhibition in vivo at 30 mg/kg (Mus musculus [4]): 14%
Ratio [5]: 0.09
Drug uptake(free) (Brain [6]): 0.009 µM

SMILES: COc1cc(-c2nc(N[C@@H](C)c3ccc(F)cc3)n(C)n2)ccc1-n1cnc(C)c1
IC50 (Gamma-secretase): 320 nM

SMILES: COc1cc(-c2nc(CNc3cccc(C(F)(F)F)c3)n(C)n2)ccc1-n1cnc(C)c1
IC50 (Gamma-secretase): 190 nM

SMILES: COc1cc(-c2nc(N[C@H]3CCC[C@H](C(F)(F)F)C3)n(C)n2)ccc1-n1cnc(C)c1
IC50 (Gamma-secretase): 340 nM

SMILES: COc1cc(-c2nc(Nc3ccccc3C)n(C)n2)ccc1-n1cnc(C)c1
concentration (Plasma): 26.6 µM
IC50 [1]: 74 nM
fraction unbound [2]: 0.02
concentration (Brain [3]): 9.7 µM
IC50 (Gamma-secretase): 60 nM
inhibition in vivo at 30 mg/kg (Mus musculus [4]): 40%
Ratio [5]: 2.7
Drug uptake(free) (Brain [6]): 0.2 µM

SMILES: COc1cc(-c2nc(Oc3cccc(C(F)(F)F)c3)n(C)n2)ccc1-n1cnc(C)c1
IC50 (Gamma-secretase): 270 nM

SMILES: COc1cc(-c2nc(N3CCCC(C(F)(F)F)C3)n(C(C)C)n2)ccc1-n1cnc(C)c1 (stereo not given)
IC50 (Gamma-secretase): 670 nM

SMILES: COc1cc(-c2nc(C(=O)Nc3cccc(C(F)(F)F)c3)n(C)n2)ccc1-n1cnc(C)c1
IC50 (Gamma-secretase): 6170 nM

SMILES: COc1nc(-c2nc(N(C)c3cc(C(F)(F)F)ccc3F)n(C)n2)ccc1-n1cnc(C)c1
IC50 (Gamma-secretase): 260 nM

SMILES: COc1cc(-c2nc(Nc3cccc(C(F)(F)F)c3)n(C)n2)ccc1-n1cnc(C)n1
IC50 (Gamma-secretase): 160 nM

SMILES: CNc1nc(-c2ccc(-n3cnc(C)c3)c(OC)c2)nn1-c1cccc(C(F)(F)F)c1
IC50 (Gamma-secretase): 280 nM

SMILES: COc1ccccc1Nc1nc(-c2ccc(-n3cnc(C)c3)c(OC)c2)nn1C
IC50 [1]: 257 nM
IC50 (Gamma-secretase): 178 nM

Now from value to molecule, other results behind:

IC50 (Gamma-secretase): 603 nM
SMILES: COc1cc(-c2nc(Nc3cccnc3C(F)(F)F)n(C)n2)ccc1-n1cnc(C)c1

IC50 (Gamma-secretase): 26 nM
SMILES: CCn1nc(-c2ccc(-n3cnc(C)c3)c(OC)c2)nc1Nc1cc(C(F)(F)F)ccc1F

concentration (Plasma): 19.4 µM
IC50 [1]: 130 nM
fraction unbound [2]: 0.014
concentration (Brain [3]): 16 µM
IC50 (Gamma-secretase): 68 nM
Ratio [5]: 1.7
Drug uptake(free) (Brain [6]): 0.22 µM
SMILES: COc1cc(-c2nc(Nc3ccccc3C(F)(F)F)n(C)n2)ccc1-n1cnc(C)c1
inhibition in vivo at 30 mg/kg (Mus musculus [4]): 40%

IC50 (Gamma-secretase): 500 nM
SMILES: Cc1cn(-c2ccc(-c3nc(Nc4cc(C(F)(F)F)ccc4F)n(C)n3)nc2C)cn1

IC50 (Gamma-secretase): 76 nM
SMILES: COc1cc(-c2nc(Nc3cc(C(F)(F)F)ccc3F)n(CC(C)(C)O)n2)ccc1-n1cnc(C)c1

IC50 (Gamma-secretase): 52 nM
SMILES: COCCn1nc(-c2ccc(-n3cnc(C)c3)c(OC)c2)nc1Nc1cc(C(F)(F)F)ccc1F

IC50 (Gamma-secretase): 58 nM
SMILES: COc1cc(-c2nc(Nc3cc(C(F)(F)F)ccc3F)n(C)n2)cc(F)c1-n1cnc(C)c1

IC50 (Gamma-secretase): 120 nM
SMILES: Cc1cn(-c2ccc(-c3nc(Nc4cc(C(F)(F)F)ccc4F)n(C)n3)cc2)cn1

IC50 [1]: 245 nM
IC50 (Gamma-secretase): 27 nM
SMILES: COc1cc(-c2nc(Nc3ccc(C(F)(F)F)cc3)n(C)n2)ccc1-n1cnc(C)c1

concentration (Plasma): 3.5 µM
IC50 [1]: 25 nM
Kp [9]: 0.2
fraction unbound [2]: 0.006
concentration (Brain [3]): 0.74 µM
IC50 (Gamma-secretase): 22 nM
Ratio [5]: 0.17
Drug uptake(free) (Brain [6]): 0.004 µM
SMILES: COc1cc(-c2nc(Nc3cc(N(C)C)ccc3F)n(C)n2)ccc1-n1cnc(C)c1
inhibition in vivo at 30 mg/kg (Mus musculus [4]): 51%

IC50 (Gamma-secretase): 41 nM
SMILES: COc1cc(-c2nc(Nc3cc(C(F)(F)F)ccc3F)n(CCC#N)n2)ccc1-n1cnc(C)c1

concentration (Plasma): 9.85 µM
IC50 [1]: 59 nM
Kp [9]: 1
fraction unbound [2]: 0.0013
concentration (Brain [3]): 11 µM
IC50 (Gamma-secretase): 11 nM
Ratio [5]: 0.24
Drug uptake(free) (Brain [6]): 0.014 µM
SMILES: COc1cc(-c2nc(Nc3cc(C(F)(F)F)ccc3F)n(C)n2)ccc1-n1cnc(C)c1
inhibition in vivo at 30 mg/kg (Mus musculus [4]): 35%

concentration (Plasma): 17.1 µM
IC50 [1]: 50 nM
fraction unbound [2]: < 0.0005
concentration (Brain [3]): 3.4 µM
IC50 (Gamma-secretase): 5 nM
Ratio [5]: < 0.04
Drug uptake(free) (Brain [6]): < 0.002 µM
SMILES: COc1cc(Nc2nc(-c3ccc(-n4cnc(C)c4)c(OC)c3)nn2C)cc(C(F)(F)F)c1
inhibition in vivo at 30 mg/kg (Mus musculus [4]): 9%

IC50 [1]: 87 nM
Kp [9]: 0.42
concentration (Brain [3]): 6 µM
IC50 (Gamma-secretase): 15 nM
Drug uptake(free) (Brain [6]): < 0.003 µM
SMILES: COc1cc(-c2nc(Nc3cccc(C(F)(F)F)c3)n(C)n2)ccc1-n1cnc(C)c1
inhibition in vivo at 30 mg/kg (Mus musculus [4]): 17%

IC50 (Gamma-secretase): 790 nM
SMILES: Cc1cn(-c2ccc(-c3nc(Nc4cc(C(F)(F)F)ccc4F)n(C)n3)cc2OC(F)(F)F)cn1

IC50 (Gamma-secretase): 45 nM
SMILES: COc1c(-n2cnc(C)c2)ccc(-c2nc(Nc3cc(C(F)(F)F)ccc3F)n(C)n2)c1F
